# NPY2 pot ag = potentiates or activates human NPY-Y2 receptor | cells expressing NPY-Y2, potentiator/agonist read-out | 220,000 tested, 0.45% active | activation, % at 3.6 µM; in the data active = activation above about 27%;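 also: cells stimulated with NPY near EC25 plus isoproterenol at EC100; 0% = vehicle plus submaximal agonist and 100% = vehicle plus saturating agonist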
# Target sequence (P49146 whole entry, looked up): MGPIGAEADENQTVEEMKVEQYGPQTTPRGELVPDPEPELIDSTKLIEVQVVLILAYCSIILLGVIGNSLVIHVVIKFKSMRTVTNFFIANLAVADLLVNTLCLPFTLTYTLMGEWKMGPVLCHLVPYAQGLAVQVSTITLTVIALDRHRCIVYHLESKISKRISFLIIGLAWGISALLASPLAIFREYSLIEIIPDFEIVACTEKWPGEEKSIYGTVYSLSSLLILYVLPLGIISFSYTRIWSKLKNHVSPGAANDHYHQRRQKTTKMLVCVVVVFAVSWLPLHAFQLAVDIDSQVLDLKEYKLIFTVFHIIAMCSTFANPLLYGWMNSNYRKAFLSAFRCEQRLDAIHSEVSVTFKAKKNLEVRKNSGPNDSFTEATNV
# NPY Y1 blocker = blocks the human neuropeptide Y Y1 receptor | inhibition, % at 3.6 µM | HEK293-CNG Y1 cells, membrane potential fluorescence; NPY at EC95, then isoproterenol | 200,000 tested, 1% active | P25929;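 active = inhibition above the campaign mean inhibition of all tested compounds plus 3 SD, cut at about 20% in these data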;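 also: 0% = DMSO wells given NPY plus isoproterenol and 100% = isoproterenol alone without NPY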
#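 Test system: HEK293 cells co-expressing NPY Y1 receptor and cyclic-nucleotide gated channel; Also added: NPY (25 nM), isoproterenol (1 µM), Ro 20-1724 (25 µM); Compound dosing: one concentration, 3.6 µM, in 0.4% DMSO; Timing: dye 3 h, compound 60 min room temperature, stimulation 45 min; Technique: Membrane-potential fluorescent dye readout.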
# NPY-Y2 antag = NPY-Y2 (human) receptor antagonism | P49146 | NPY-Y2 expressing cells, antagonist mode | 140,000 tested, 0.99% active | inhibition, % at 2.7 µM; in the data active = inhibition above about 17%;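 also: 0% = vehicle with agonist challenge and 100% = reference antagonist with challenge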
# NPY1 pot ag = potentiators or agonists of human neuropeptide Y receptor Y1; 220,000 tested, 0.37% active; activation, % at 3.6 µM; NPY-Y1 expressing cells, potentiator/agonist activation; P25929; in the data active = activation above about 33%, passing the limit was not always enough;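 also: cells stimulated with NPY at EC10 then isoproterenol at EC100; 0% = low agonist plus stimulus and 100% = saturating agonist plus stimulus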
# * hit, by the source's call; . = no result shown. Only some compounds are listed: those with a hit (about 1.9% of all), similar ones and a draw of the others.
SMILES,NPY2 pot ag,NPY Y1 blocker,NPY-Y2 antag,NPY1 pot ag
Cc1ccc(NC(=S)N(CCN2CCCCC2)Cc2ccco2)cc1Cl,1,6,.,-7
O=C1CCC(C(=O)N(Cc2ccco2)C2(C(=O)NC3CCCC3)CCCCC2)N1 (centres undefined),6,22*,23*,-26
Cc1ccc2cc(CN(CCN3CCCC3)C(=O)Nc3ccc(F)cc3)c(=O)[nH]c2c1C,-29,26*,5,-55
O=c1c2ccccc2nc(SCCN2CCOCC2)n1CCc1ccccc1,-15,7,.,-16
Cc1ccc(/C=N/NC(=O)NC23CC4CC(CC(C4)C2)C3)o1,15,.,.,12
O=C(Nc1ccc(Cl)cc1)Nc1ccc2c(c1)N1CCN=C1S2,30,-18,-7,35*
CCOc1ccc(NC2c3ccccc3C(=O)N2Cc2ccc3c(c2)OCO3)cc1 (centres undefined),6,-3,2,-4
O=C(COc1ccc2ccccc2c1)Nc1ccc2c3c(cccc13)CC2,5,10,21*,-3
COC(=O)C(Cc1ccccc1)NC(=O)c1cc(S(=O)(=O)N(C)C)ccc1Cl (centres undefined),1,-1,.,-2
CN(C)/C=N/S(=O)(=O)c1ccc(Cl)c(Cl)c1,-1,.,.,14
COc1nc(N)c(S(=O)(=O)c2ccccc2)cc1C#N,3,5,1,4
COCCNC(=O)COC(=O)c1ccc(OCC(=O)Nc2ccccc2OC)c(OC)c1,-5,-1,.,2
Cc1ccc(-n2c(C)cc(C=C(C#N)C#N)c2C)cc1,-13,32*,18*,-25
CC(C)C(c1nnnn1Cc1ccco1)N1CCN(c2cccc(Cl)c2)CC1 (centres undefined),9,16,9,-2
COc1ccc([C@H]2[C@H](C(=O)C(C)(C)C)N3N=Cc4ccccc4C3[C@]23N=C(c2ccccc2)OC3=O)cc1 (some centres undefined),6,27*,1,13
CN(C1=C(N2CCCCC2)C(=O)c2ccccc2C1=O)c1ccccc1,37*,-5,-14,44*
O=C(/C=C/c1ccco1)NC(=S)NNC(=O)c1ccco1,-7,-1,5,-9
N#CCSc1nc2ccccc2c(=O)n1C1CCCCC1,-3,21*,.,1
C=CCc1ccccc1OCC(O)CNC(C)C (centres undefined),103*,-13,4,116*
CCOC(=O)c1c(NC(=O)C2CCCCC2C(=O)O)sc2c1CCCCC2 (centres undefined),22,3,.,-19
CCOC(=O)c1cn2nc(Oc3cccc(C(F)(F)F)c3)ccc2n1,7,.,.,-6
CCN=C1SC(CC(=O)NCc2ccccc2)C(=O)N1CC (centres undefined),-1,-2,.,7
Cc1cc(C#N)c(C)n1-c1cc(C(F)(F)F)ccc1N1CCOCC1,-17,21*,20*,-13
COc1cc(-c2csc(N3CCOCC3)n2)cc(OC)c1OC,19,-1,0,2
CN1CCN(NC(=O)c2cc(S(=O)(=O)Nc3ccc(Cl)cc3)ccc2Cl)CC1,8,.,.,13
SMILES,NPY2 pot ag,NPY Y1 blocker,NPY-Y2 antag,NPY1 pot ag
O=[N+]([O-])c1ccc(C2(O)CN(c3ccccc3)C3=[N+]2CCS3)cc1 (centres undefined),-18,9,.,-22
Cc1nn(Cc2nnc(SCC(=O)Nc3ccc(Cl)cc3)n2C)c(C)c1[N+](=O)[O-],0,.,.,-7
Cc1ccc(C(=O)C[n+]2cc(-c3ccc(C)cc3)n3c2CCCCC3)cc1,-10,79*,32*,-35
O=[N+]([O-])c1ccc(/C=N/Nc2ccc3ccccc3c2)o1,66*,-19,-10,76*
CC1(C)Cc2cccc(OCC(O)CN3CCN(c4ccccn4)CC3)c2O1 (centres undefined),91*,-15,1,104*
CN(C)C=Nc1ncc2c3ccccc3n(Cc3ccccc3)c2c1C#N,0,2,4,-23
O=C(Nc1cccc(Cl)c1)OCc1cn(-c2ccccc2)nn1,-17,21*,.,-11
O=C(O)c1cc(/C=C/c2ccc(N3CCOCC3)c([N+](=O)[O-])c2)nc2ccccc12,78*,.,.,53*
CCOC(=O)c1ccc(NC(=O)Cn2ncc(Cl)c(Cl)c2=O)cc1,18,-9,1,59*
CC1=CC(C)(C)N(C(=O)CCl)c2cc(C)ccc21,2,0,.,8
